Compounds with a hit are over-represented: about 1.8% of the library has one in this group of screens.
CHRM5 antagonist = blocks acetylcholine activation of human M5 receptor; CHO-hM5 cells, Fluo-8 calcium fluorescence, ACh EC80; 360,000 tested, 0.59% active; P08912; inhibition, % at 3 µM;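 active = inhibition above a per-plate cutoff, the mean of that plate's test compounds plus 3 SD, cut at about 27% in these data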;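 note: 0% = acetylcholine EC80 with DMSO and 100% = DMSO without agonist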
M5 ag = agonists of human muscarinic M5 receptor (CHRM5); CHO-K1 hM5 cells, Fluo-8 calcium fluorescence; 0% DMSO wells, 100% maximal acetylcholine response; 360,000 tested, 0.19% active; activation, % at 3 µM; P08912; AID 624037;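 active = activation above the run's mean over test compounds plus 3 SD, cut at about 23% in these data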;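 note: signal is peak over basal fluorescence ratio across the kinetic read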
CHRM5 PAM = potentiates acetylcholine response at human M5 receptor | P08912 | activation, % at 3 µM | 360,000 tested, 0.3% active | AID 624038 | CHO-K1 hM5, Fluo-8 calcium, ACh EC20 PAM; 0% = ACh EC20, 100% = ACh EC100;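 active = activation above the run cutoff, the mean activation of all test compounds plus 3 SD, cut at about 18% in these data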
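Probe or stimulus: acetylcholine, EC20 level; Assay system: human M5 receptor in CHO-K1 cells; Schedule: compound preincubation 140 s before EC20 acetylcholine addition; Technique: intracellular calcium via Fluo-8 fluorescence; Dosing: single-point, 3 µM nominal; Read-out basis: percent activation from peak-over-basal fluorescence ratio, scaled EC20-to-EC100 acetylcholine; Repeats: one well per compound, no replicates.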
M4 PAM = potentiates acetylcholine response at human M4 receptor; P08173; CHO-K1 hM4/Gqi5, Fluo-8 calcium fluorescence, ACh EC20; 0% = ACh EC20, 100% = maximal ACh; activation, % at 3 µM; 360,000 tested, 0.4% active; AID 624126;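 active = activation above its plate's cutoff, the mean activation of sample wells plus 3 SD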
Target sequence (P08173 whole entry, looked up): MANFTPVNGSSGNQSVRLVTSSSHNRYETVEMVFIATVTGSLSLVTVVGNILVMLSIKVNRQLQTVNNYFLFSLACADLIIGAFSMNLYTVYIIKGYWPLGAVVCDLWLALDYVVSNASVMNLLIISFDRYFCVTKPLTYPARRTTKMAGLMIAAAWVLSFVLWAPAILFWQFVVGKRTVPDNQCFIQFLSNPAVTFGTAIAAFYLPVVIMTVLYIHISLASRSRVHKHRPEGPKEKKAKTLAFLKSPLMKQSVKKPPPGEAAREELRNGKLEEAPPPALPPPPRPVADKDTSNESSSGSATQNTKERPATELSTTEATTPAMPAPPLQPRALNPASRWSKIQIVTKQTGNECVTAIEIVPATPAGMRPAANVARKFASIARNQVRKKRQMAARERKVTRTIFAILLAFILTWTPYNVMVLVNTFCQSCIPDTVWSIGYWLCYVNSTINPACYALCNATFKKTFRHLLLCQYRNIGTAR
M4 ag = agonists of human muscarinic M4 receptor (CHRM4); CHO-K1 hM4/Gqi5, Fluo-8 calcium fluorescence; vehicle 0%, full acetylcholine response 100%; P08173; activation, % at 3 µM; AID 624127; 360,000 tested, 0.14% active;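 active = activation above the run mean over all test wells plus 3 SD, cut at about 32% in these data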;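 note: peak over basal fluorescence ratio per well then scaled between controls; 0% = DMSO wells and 100% = acetylcholine at EC100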
CHRM4 antagonist = antagonists of human muscarinic M4 receptor (CHRM4); P08173; CHO-hM4 cells, ACh EC80, Fluo-8 calcium fluorescence; inhibition, % at 3 µM; 360,000 tested, 0.73% active;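 active = inhibition above its plate's cutoff, the mean inhibition of sample wells plus 3 SD, cut at about 27% in these data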;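 note: 0% = acetylcholine EC80 with DMSO and 100% = DMSO without agonist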
* = called active by the depositor; ! = a repeat was not active.

SMILES	CHRM5 antagonist	M5 ag	CHRM5 PAM	M4 PAM	M4 ag	CHRM4 antagonist
COc1ccc(CCNc2ncnc3sc(C)cc23)cc1OC	37*	3	-28	-11	21	27*
CN(C)CC/C=C1/c2cc(F)ccc2Sc2ccc(Cl)cc21	99*	-19	-29	-16	4	96*
O=C(Nc1ccc2c(c1)OCCO2)C1c2ccccc2OCC(=O)N1CCc1ccccc1 (stereo not given)	-7	1	4	1	1	3
Cc1ccc(CNC(=O)C(NS(=O)(=O)c2cccc3nsnc23)C(C)C)cc1 (stereo not given)	30*	-4	-8	-5	2	0
CCOC(=O)/C=c1\s/c(=C\c2ccc3cc(OC)ccc3c2)c(=O)n1CC(=O)NCc1ccc2c(c1)OCO2	6	3	7	-13	16	10
Cc1ccc(CN2CCC(n3nccc3NC(=O)CCOc3ccccc3)CC2)cc1C	13	-6	-5	1	3	-9
CC1(C)C(=O)C=CC(=O)C(C)(C)C(=O)C=CC(=O)C(C)(C)C2=CC=C(O2)C(C)(C)C(=O)C=CC1=O	15	1	-3	4	4	-5
FC(F)(F)c1cc(-c2ccccc2)nc(N2CCCCCC2)n1	0	-1	0	14	1	-2
Cc1ccc(S(=O)(=O)N2CCC(C(=O)OCC(=O)N3CCC(C)CC3)CC2)cc1C	2	-1	3	5	2	-2
COC(=O)[C@@]1(C(C)C)N=C(c2cc(OC)c(OC)c(OC)c2)[C@]2(O1)C(=O)N(C)c1ccc(Cl)cc12	-4	2	1	2	4	0
CCOC(=O)N1CCC(NC(=O)c2cc3c(-c4cccc(OC)c4)nn(C)c3s2)CC1	-8	-6	10	19*	0	-5
Cc1cc(S(=O)(=O)NCc2ccccc2)ccc1OCC(=O)NCc1ccccn1	30*	-3	-9	0	4	-9
CC(C)Oc1ccc(/C(O)=C2/C(=O)C(=O)N(Cc3cccnc3)C2c2ccco2)cc1 (stereo not given)	-2	3	13	19*	1	5
CS(=O)(=O)c1cc([N+](=O)[O-])c(Sc2nc3ccccc3[nH]2)c([N+](=O)[O-])c1	13	0	7	-1	3	38*
CC(=O)c1ccccn1	3	2	0	1	1	-10
CCCCn1c(N)c(N(CCC(C)C)C(=O)C(C)N2C(=O)c3ccccc3C2=O)c(=O)[nH]c1=O (stereo not given)	4	-1	1	22*	0	-21
CC(C)CC(=O)Nc1ccc(S(=O)(=O)N2CCCC2)cc1	28*	-5	-3	-6	1	9
O=C(Nc1ccccc1Cl)c1cc(S(=O)(=O)N2CCOCC2)cs1	0	-3	-1	0	2	3
Cc1ccc(Cn2ccc(=O)c(OCc3ccccc3)c2C)cc1	-2	4	22*	2	4	-5
CN(C)CCCN(C(=O)c1cc(-c2cccs2)nc2ccccc12)c1nc2c(F)cccc2s1	4	-5	5	-13	8	27*
CC1(C)CC(=O)C=C(Nc2ccc(C(=O)O)c(O)c2)C1	12	-3	0	-1	0	-4
N#Cc1cccc(-c2csc(C(O)(c3ccccc3)C(F)(F)F)n2)c1 (stereo not given)	-13	-3	0	6	-1	-4
O=C(Cc1ccccc1)N/N=C/c1cc(Br)c(Br)o1	5	1	-7	28*	-1	-9
CC1=[N+](C)N(c2ccccc2)C(=O)C1N=C/C=C/c1ccccc1 (stereo not given)	25	-19	-31	-15	2	58*
Cc1ccc(S(=O)(=O)NC(=O)C2(C)CCN2C(=O)Cc2ccc(Cl)cc2Cl)cc1 (stereo not given)	-6	0	3	2	0	-1
Cc1ccc(NC(=O)CN(C)C(=O)c2ccc(NS(=O)(=O)c3cccc([N+](=O)[O-])c3)cc2)cc1	1	-3	3	0	0	8
CC[C@H]1OC(=O)[C@H](C)[C@@H](O[C@H]2C[C@@](C)(OC)[C@@H](O)[C@H](C)O2)[C@H](C)[C@@H](O[C@@H]2O[C@H](C)C[C@H](N(C)C)[C@H]2O)[C@](C)(O)C[C@@H](C)C(=NOCOCCOC)[C@H](C)[C@@H](O)[C@]1(C)O	3	0	1	-4	0	-4
O=C(Nc1ccc(F)cc1F)Nc1csc2ccccc12	33*	-2	-31	-13	12	6
